The compounds below were run on Trypanosoma cruzi (assay: Ability to cause lysis of trypomastigote form of Trypanosoma cruzi was determined).
Assay type: functional, organism-based
How it was run: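 Bloodstream trypomastigotes (Y strain) harvested from mice inoculated intraperitoneally with 10⁵ parasites; assay in Dulbecco's modified Eagle medium; DMSO stocks, final solvent ≤0.5%.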

Row | SMILES | IC50 [µM]
1 | Cn1c([N+](=O)[O-])cnc1-c1nnc(N/N=C/c2ccccc2)s1 | > 200
2 | O=[N+]([O-])c1ccc(/C=N/Nc2nnc(-c3ccccc3)s2)cc1 | > 200
3 | CC(C)(C)c1cc(/C=N/Nc2nnc(-c3ccccc3)s2)cc(C(C)(C)C)c1O | 136
4 | Cn1c([N+](=O)[O-])cnc1-c1nnc(N/N=C/c2ccc(F)cc2)s1 | > 200
5 | C(=N\Nc1nnc(-c2ccccc2)s1)/c1ccccc1 | > 200
6 | Cn1c([N+](=O)[O-])cnc1-c1nnc(N/N=C/c2ccc3c(c2)OCO3)s1 | > 200
7 | COc1cccc(/C=N/Nc2nnc(-c3ncc([N+](=O)[O-])n3C)s2)c1O | > 200
8 | COc1cc(/C=N/Nc2nnc(-c3ncc([N+](=O)[O-])n3C)s2)ccc1O | > 200
9 | Cn1c([N+](=O)[O-])cnc1-c1nnc(N/N=C/c2ccc(OC(F)(F)F)cc2)s1 | > 200
10 | COc1ccc(/C=N/Nc2nnc(-c3ncc([N+](=O)[O-])n3C)s2)cc1 | > 200
11 | Oc1ccc(/C=N/Nc2nnc(-c3ccccc3)s2)cc1 | > 200
12 | Oc1ccccc1/C=N/Nc1nnc(-c2ccccc2)s1 | > 200
13 | Cn1c([N+](=O)[O-])cnc1-c1nnc(N/N=C\c2ccc(O)c(O)c2)s1 [BRAZILIZONE A] | 5.3

Second part, the compound after the results:

Row | IC50 [µM] | SMILES
14 | 38.4 | Cn1c([N+](=O)[O-])cnc1-c1nnc(N/N=C/c2ccc(Cl)cc2)s1
15 | 50.5 | COc1ccc(/C=N/Nc2nnc(-c3ncc([N+](=O)[O-])n3C)s2)cc1O
16 | 11.6 | Cn1c([N+](=O)[O-])cnc1-c1nnc(N/N=C/c2ccc(O)cc2)s1
17 | 33.2 | Cn1c([N+](=O)[O-])cnc1-c1nnc(N/N=C/c2cc(C(C)(C)C)c(O)c(C(C)(C)C)c2)s1
18 | 63.4 | Oc1ccc(/C=N/Nc2nnc(-c3ccccc3)s2)cc1O
19 | 17 | Cn1c([N+](=O)[O-])cnc1-c1nnc(N/N=C/c2ccc(Br)cc2)s1
20 | 22 | Cn1c([N+](=O)[O-])cnc1-c1nnc(N/N=C/c2ccc([N+](=O)[O-])cc2)s1
21 | 54.2 | Cn1c([N+](=O)[O-])cnc1-c1nnc(N/N=C/c2ccccc2O)s1

Reference: ChEMBL document CHEMBL1138713 (Bioorg Med Chem Lett, 2004)
